What was measured:
Conditions in all cases: in vivo, 24 h
[1] = Drug excretion in Rattus norvegicus CD Sprague-Dawley (rat) urine assessed as N-(3-ethoxy-4-hydroxyphenyl)-2-hydroxyacetamide at 300 mg/5ml, po daily for 4 consecutive days measured within 1 day after final dose by NMR/MS analysis; assay type: ADME, organism-based
Procedure, shortened: (§1)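 Male CD (Sprague-Dawley) rats, 11 weeks old (n=4), housed individually in glass metabolism cages separating urine and feces. [phenyl-14C]-labelled compound given by gastric probe in corn oil at 300 mg/5 mL/kg daily for 4 days. Urine from the day after the last dose: aqueous layer hydrolysed with sulfatase (with β-glucuronidase activity) in 0.2 M acetate pH 5.0, 37 °C, 19 h. Ethyl acetate extraction, then HPLC/TLC purification and NMR/ESI-MS identification.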

[2] = Drug excretion in Rattus norvegicus CD Sprague-Dawley (rat) urine assessed as 2-acetamino- 3-[5-acetamino-3-ethoxy-2-hydroxyphenylthio]propionic acid at 300 mg/5ml, po daily for 4 consecutive days measured within 1 day after final dose by NMR/MS analysis; assay type: ADME, organism-based; procedure, shortened: as §1
[3] = Drug excretion in Rattus norvegicus CD Sprague-Dawley (rat) urine assessed as (4-acetamino-2-ethoxyphenoxy) acetic acid at 300 mg/5ml, po daily for 4 consecutive days measured within 1 day after final dose by NMR/MS analysis; assay type: ADME, organism-based; procedure, shortened: as §1
[4] = Drug excretion in Rattus norvegicus CD Sprague-Dawley (rat) urine assessed as N-(3-ethoxy-4-hydroxy-5-methylsulfinylphenyl) acetamide at 300 mg/5ml, po daily for 4 consecutive days measured within 1 day after final dose by NMR/MS analysis; assay type: ADME, organism-based; procedure, shortened: as §1
[5] = Drug excretion in Rattus norvegicus CD Sprague-Dawley (rat) urine assessed as N-(3-ethoxy-4- hydroxyphenyl)acetamide at 300 mg/5ml, po daily for 4 consecutive days measured within 1 day after final dose by NMR/MS analysis; assay type: ADME, organism-based; procedure, shortened: as §1
[6] = Drug excretion in Rattus norvegicus CD Sprague-Dawley (rat) urine assessed as 1-hydroxypropan-2-yl 3-ethoxy-4-hydroxycarbanilate at 300 mg/5ml, po daily for 4 consecutive days measured within 1 day after final dose by NMR/MS analysis; assay type: ADME, organism-based; procedure, shortened: as §1
[7] = Drug excretion in Rattus norvegicus CD Sprague-Dawley (rat) urine assessed as 2-acetamino-3-{3-ethoxy-2-hydroxy-5-[(isopropoxycarbonyl) amino]phenylthio}propionic acid at 300 mg/5ml, po daily for 4 consecutive days measured within 1 day after final dose by NMR/MS analysis; assay type: ADME, organism-based; procedure, shortened: as §1
[8] = Drug excretion in Rattus norvegicus CD Sprague-Dawley (rat) urine assessed as 2-acetamino-3-{4-ethoxy-3-hydroxy-2-[(isopropoxycarbonyl)amino]phenylthio}propionic acid at 300 mg/5ml, po daily for 4 consecutive days measured within 1 day after final dose by NMR/MS analysis; assay type: ADME, organism-based; procedure, shortened: as §1
[9] = Drug excretion in Rattus norvegicus CD Sprague-Dawley (rat) urine assessed as 3-(3-ethoxy-4-hydroxyphenyl)-4-hydroxy-5-methyloxazolidin- 2-one at 300 mg/5ml, po daily for 4 consecutive days measured within 1 day after final dose by NMR/MS analysis; assay type: ADME, organism-based; procedure, shortened: as §1
[10] = Drug excretion in Rattus norvegicus CD Sprague-Dawley (rat) urine assessed as 2-{2-ethoxy-4-[(isopropoxycarbonyl)amino]- phenoxy}acetic acid at 300 mg/5ml, po daily for 4 consecutive days measured within 1 day after final dose by NMR/MS analysis; assay type: ADME, organism-based; procedure, shortened: as §1
[11] = Drug excretion in Rattus norvegicus CDSprague-Dawley (rat) urine assessed as isopropyl 3-ethoxy-4- hydroxy-5-(methylthio) carbanilate at 300 mg/5ml, po daily for 4 consecutive days measured within 1 day after final dose by NMR/MS analysis; assay type: ADME, organism-based, CD Sprague-Dawley; procedure, shortened: as §1

Measured: Drug excretion

CCOc1ccc(NC(=O)OC(C)C)cc1OCC [DIETHENOFENCARB]
Active: [1] | [2] | [3] | [4] | [5] | [6] | [7] | [8] | [9] | [10] | [11]

Reference: ChEMBL document CHEMBL3045693, “Metabolism of diethofencarb (isopropyl 3,4-diethoxyphenylcarbamate) in rats: identification of metabolites in urine” (J Agric Food Chem, 2004)
